Measured values from different studies.
Each line is one published result; the experiments were not run side by side.
Read-out: cell growth or viability

Cc1c(OCC(F)(F)F)ccnc1COc1ccc(NC(=O)Nc2ccc(F)cc2)cc1  IC50 (L02; MTT; 72 h): > 100 µM
Cc1cc(Oc2ccc(NC(=O)c3sc(-c4ccccc4)nc3C)cc2F)c2nncn2n1  IC50 (L02; MTT): > 50 µM
O=C(N/N=C/c1c(O)ccc2ccccc12)c1cc(-c2ccc3ccccc3c2)n[nH]1  IC50 (WM-115; MTS; 48 h): 5.6 µM
COc1cc(C2Oc3cc([C@H]4Oc5cc(O)cc(O)c5C(=O)[C@@H]4O)ccc3OC2CO)ccc1O (some centres unmarked)  IC50 (RWPE-1; CCK-8; 72 h): > 300 µM
Oc1c(I)cc(Cl)c2cccnc12  IC50 (L02; MTT; 48 h): 79 µM
COCCCOc1ccnc(COc2ccc(NC(=O)Nc3ccc(Cl)c(C(F)(F)F)c3)cc2)c1C  IC50 (L02; MTT; 72 h): > 100 µM
COc1cccc2c1C(=O)c1c(O)c3c(c(O)c1C2=O)C[C@@](O)(C(=O)CO)C[C@@H]3O[C@H]1C[C@H](N)[C@H](O)[C@H](C)O1  IC50 (CCD-986Sk; MTT; 48 h): > 10 µg/mL
Clc1ccnc2c1ccc1c(Cl)ccnc12  IC50 (L02; MTT; 48 h): > 50 µM
COCCCOc1ccnc(COc2ccc(NC(=O)Nc3ccc(F)cc3)cc2)c1C  IC50 (L02; MTT; 72 h): > 100 µM
Cc1cc(Oc2ccc(NC(=O)c3sc(-c4ccccn4)nc3C)cc2F)n2ncnc2n1  IC50 (L02; MTT): > 50 µM
Cc1ccc(S(=O)(=O)N(C)CC(=O)N(Cc2ccc(C3CCCCC3)cc2)c2ccc(C(=O)O)c(O)c2)cc1  IC50 (OCI-AML2): 35.9 µM
COc1c(C)cnc(COc2ccc(NC(=O)Nc3ccc(Cl)c(C(F)(F)F)c3)cc2)c1C  IC50 (L02; MTT; 72 h): > 100 µM
CC(=O)c1cccc(/N=N/c2cc(/C=C/C(=O)O)ccc2O)c1  IC50 (PANC-1; MTT): > 50 µM
O=c1[nH]cc(F)c(=O)[nH]1  IC50 (human Lymphocyte; 72 h): 18 µM
COc1ccnc(COc2ccc(NC(=O)Nc3ccc(Cl)c(C(F)(F)F)c3)cc2)c1OC  IC50 (L02; MTT; 72 h): > 100 µM
Cc1cc(Oc2ccc(NC(=O)c3cc(-c4cccs4)no3)cc2F)n2ncnc2n1  IC50 (L02; MTT): > 50 µM
Oc1ccc(Nc2nc(-c3ccc(Cl)cc3)cs2)cc1  IC50 (WM-115; MTS; 24 h): 38.9 µM
Cc1cc(Oc2ccc(NC(=O)c3sc(-c4ccccc4)nc3C)cc2F)n2ncnc2n1  IC50 (L02; MTT): > 50 µM
CC(C)[C@H](N)C(=O)N1CCC[C@H]1B(O)O  IC50 (OCI-AML2; ATP luminescence; 48 h): 0.08 µM
CCOc1cc(OCC)cc(C(=O)O[C@@H]2CN3Cc4c(cc5c(c4OC)OCO5)[C@@]24C=C[C@H](OC)C[C@@H]34)c1  IC50 (PANC-1; WST-1): 8.3 µM
COc1cc(-c2ncn(/C=C\C(=O)OC(C)C)n2)cc(C(F)(F)F)c1  IC50 (OCI-AML-3; 72 h): 0.112 µM
Cc1ccc2c(Br)cc(Br)c(O)c2n1  IC50 (L02; MTT; 48 h): > 100 µM
Cc1cnc(-c2ccc(-c3ccc(NC(=O)Nc4c(F)cc(F)cc4F)cc3F)c3c2C(=O)NC3)[nH]1  IC50 (OCI-AML-3): 0.0118 µM
Cc1cc(Oc2ccc(NC(=O)c3sc(-c4ccccc4)nc3C)cc2)c2nncn2n1  IC50 (L02; MTT): > 50 µM
C#Cc1cccc(Nc2ncnc3cc(OCCOC)c(OCCOC)cc23)c1  IC50 (PANC-1; MTT): 0.05 µM
COc1c(C)cnc(COc2ccc(NC(=O)Nc3cc(F)cc(F)c3)cc2)c1C  IC50 (L02; MTT; 72 h): > 100 µM
CCN1C(=O)N(c2c(F)c(OC)cc(OC)c2F)Cc2cnc3[nH]c(CN4CCOCC4)cc3c21  IC50 (Li-7; ATP luminescence; 96 h): 0.054 µM
COc1ccnc(COc2ccc(NC(=O)Nc3cc(F)cc(F)c3)cc2)c1OC  IC50 (L02; MTT; 72 h): > 100 µM
CO[C@H]1/C=C\C=C(/C)C(=O)NC2=C(c3ccccc3)C(=O)C(NCCN(C)C)=C(C[C@@H](C)C[C@H](OC)[C@H](O)[C@@H](C)/C=C(\C)[C@@H]1OC(N)=O)C2=O  IC50 (ARPE-19; MTT): 8.2 µM
CC[C@@H](C)[C@H](N)C(=O)N1Cc2ccccc2C1  IC50 (OCI-AML2; ATP luminescence; 48 h): 1.44 µM
Cc1cc(Oc2ccc(NC(=O)c3sc(-c4ccccn4)nc3C)cc2F)c2nncn2n1  IC50 (L02; MTT): > 50 µM
Nc1ncc(-c2cnn(C3CCNCC3)c2)cc1-c1nnc(CC2CC2)o1  IC50 (OCI-AML-3; trypan blue; 72 h): 0.479 µM
C=CCNC1=C2C[C@@H](C)C[C@H](OC)[C@H](O)[C@@H](C)/C=C(\C)[C@H](OC(N)=O)[C@@H](OC)/C=C\C=C(/C)C(=O)NC(=CC1=O)C2=O  IC50 (ARPE-19; MTT): 1 µM
Cc1c(OCC(F)(F)F)ccnc1COc1ccc(NC(=O)Nc2ccc(Cl)cc2)cc1  IC50 (L02; MTT; 72 h): > 100 µM
CCn1c(=O)c(-c2ccc(-c3cncs3)cc2Cl)cc2cnc(Nc3ccc(N4CCN(C)CC4)cc3)nc21  IC50 (PANC-1; MTT; 24 h): 14.1 µM
